Measured values from different studies.
Target: Casein kinase I isoform alpha (CSNK1A1, Homo sapiens, UniProt P48729)

Structure (SMILES)	read-out	action	technique	cells	tested at	quantity	result
CCc1ccccc1C(=O)Nc1n[nH]c2c(C)c(F)c(C3C(C#N)=C(C)N(C)C(C)=C3C#N)cc12	cell-free assay	–	competition with immobilised ligand	–	1 µM	remaining binding	96%
O=Nc1c(-c2c(O)[nH]c3cc(Br)ccc23)[nH]c2ccccc12	enzyme activity	inhibitor	–	–	0.5 µM	activity vs control	95.1%
O=C(NS(=O)(=O)c1ccc(NCC2CCOCC2)c([N+](=O)[O-])c1)c1ccc(N2CCN(Cc3ccc(C(F)(F)F)cc3-c3ccc(Cl)cc3)CC2)cc1Oc1cnc2[nH]ccc2c1	cell-free assay	–	competition with immobilised ligand	–	1 µM	remaining binding	96%
N#CCCc1ccc2c(c1)-c1[nH]c3ccc([N+](=O)[O-])cc3c1CC(=O)N2	cell-free assay	–	–	–	0.5 µM	remaining signal	95.1%
CN(c1ccnc(CNc2nc(Nc3ccc4c(c3)CC(=O)N4)ncc2C(F)(F)F)n1)S(C)(=O)=O	cell-free assay	–	competition with immobilised ligand	–	1 µM	remaining binding	81%
COc1cc2c(Nc3ccc(Br)cc3F)ncnc2cc1OCC1CCN(C)CC1	cell-free assay	–	–	–	0.5 µM	remaining signal	102%
O=C(O)[C@@H]1[C@@H](Cn2nnc3ccccc3c2=O)CC[C@H]1C(=O)c1ccc(OCCC2CCOCC2)cc1	cell-free assay	–	competition with immobilised ligand	–	1 µM	remaining binding	97%
CC(C)(O)[C@H]1CC[C@H](Nc2ccc3ncc(-c4cccc(C(F)(F)F)c4)n3n2)CC1	enzyme activity	inhibitor	–	–	1 µM	remaining activity	91.4%
COc1cccc2c(NCc3ccccc3)nc(-n3c(N)nc4ccccc43)nc12	target engagement in cells	inhibitor	chemoproteomics	–	20 mM	inhibition	4.9%
CCN1CCN(Cc2ccc(NC(=O)c3ccc(C)c(/C=C/c4cnc5[nH]ccc5c4OC)c3)cc2C(F)(F)F)CC1	target engagement in cells	inhibitor	chemoproteomics	A-375	50 nM	inhibition	-59.4%
O=C1Nc2ccc(Cl)cc2C1=Cc1cc(Cl)c(O)c(Cl)c1	cell-free assay	–	–	–	0.5 µM	remaining signal	92.6%
CN(C)C1CCN(CC#Cc2nn(C3CCCC3)c3nc(NCc4ccccc4)ncc23)C1 (stereo not shown)	enzyme activity	inhibitor	FRET	–	0.1 µM	inhibition	2%
C[S+]([O-])c1ccc(-c2nc(-c3ccncc3)c(-c3ccc(F)cc3)[nH]2)cc1 (stereo not shown)	cell-free assay	–	–	–	0.5 µM	remaining signal	63.9%
COc1cc2ncnc(Nc3ccc(Oc4ccccc4)c(C)c3C)c2cc1OC	enzyme activity	inhibitor	–	–	1 µM	inhibition	3%
Cc1cc(Nc2cc(N3CCN(C)CC3)nc(Sc3ccc(NC(=O)C4CC4)cc3)n2)[nH]n1	enzyme activity	inhibitor	–	–	0.5 µM	activity vs control	96.7%
Cc1cc(-n2nc(Cc3cc(F)cc(C(F)(F)F)c3)nc2C)ccc1C(N)=O	cell-free assay	–	competition with immobilised ligand	–	1 µM	remaining binding	100%
CCCCNc1ncc2c(-c3ccc(F)cc3)nn(C[C@H]3CC[C@H](N)CC3)c2n1	target engagement in cells	inhibitor	chemoproteomics	–	20 mM	inhibition	79.3%
CCCS(=O)(=O)Nc1ccc(F)c(C(=O)c2c[nH]c3ncc(-c4ccc(Cl)cc4)cc23)c1F	enzyme activity	inhibitor	–	–	1 µM	inhibition	< 10%
Cc1ccc(C(=O)NCc2ccsc2)cc1C#Cc1cn(C(C)C)c2ncnc(N)c12	enzyme activity	inhibitor	–	–	1 µM	activity vs control	86%
CCC(=O)N[C@@H]1CC[C@H](C(=O)N(C)c2ccc(-c3nc4ccccc4o3)cc2)C1	cell-free assay	–	competition with immobilised ligand	–	1 µM	remaining binding	100%
O=C(Nc1cnn(-c2csc(C(=O)NC3COC3)c2)c1)Nc1ccccc1Cl	enzyme activity	inhibitor	–	–	5 µM	remaining activity	98.5%
CC(C)(C)c1nc(-c2cccc(NS(=O)(=O)c3c(F)cccc3F)c2F)c(-c2ccnc(N)n2)s1	enzyme activity	inhibitor	radiometric	–	1 µM	remaining activity	94%
Nc1c(C(=O)NCc2ccc(C(=O)NCCCC3CCCCC3)cc2)cnn1-c1ccccc1	cell-free assay	–	competition with immobilised ligand	–	0.1 µM	remaining binding	100%
CCN1CCN(Cc2ccc(NC(=O)c3ccc(C)c(Oc4ccnc5[nH]ccc45)c3)cc2C(F)(F)F)CC1	target engagement in cells	inhibitor	chemoproteomics	A-375	5 µM	inhibition	-60.9%
O=C(Nc1cnn(-c2csc(C(=O)NC3COC3)c2)c1)Nc1c(F)cccc1Cl	enzyme activity	inhibitor	–	–	5 µM	remaining activity	76.6%
